Publication PMC9706633 (Poultry Science, 2022)
Entries after “also recorded” stand apart in the source; their conditions may differ.

Assays:
[1] = test system: CHO cells transfected with the empty pcDNA3.1(+) vector; experiment: pGL3-CRE-luciferase negative control, CHO cells with empty pcDNA3.1; format: cell-based, Chinese hamster; details: 6 h
Method in brief: (§1)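 CHO cells (DMEM, 10% FBS, penicillin/streptomycin, 37°C, 5% CO2) seeded a day ahead and co-transfected (jetPRIME) with 250 ng empty pcDNA3.1 plus 750 ng reporter: CRE (cAMP/PKA), NFAT-RE (calcium) or SRE (MAPK/ERK). After 24 h, cells were replated in 96-well plates and grown 24 h. They were then exposed to test peptide at 10−12–10−6 M in DMEM for 6 h, lysed, and read for luciferase.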

cCCK1R [2] = experiment: pGL4-SRE-luciferase reporter assay; format: cell-based, chicken; details: read-out: EC50, MAPK/ERK signaling pathway, CHO cells expressing cCCK1R, peptide 10^−12 M - 10^−6 M, 6 h, triplicates (N = 3)
Method in brief: (§2)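 CHO cells were grown in DMEM with 10% FBS at 37°C and 5% CO2. They were transiently co-transfected with 250 ng of chicken receptor plasmid (empty pcDNA3.1 as control) and 750 ng of reporter construct using jetPRIME. After 24 h, cells were reseeded and grown a further 24 h. Test peptide was then applied in DMEM, and lysate luciferase was measured. Data are mean ± SEM.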

cCCK2R [3] = experiment: pGL3-CRE-luciferase reporter assay; format: cell-based, chicken; details: read-out: EC50, cAMP/PKA signaling pathway, CHO cells expressing cCCK2R, peptide 10^−12 M - 10^−6 M, 6 h, triplicates (N = 3)
CCK2R = details: mammals, ref Noble and Roques, 2002, Miller and Gao, 2008, cited from earlier work; for binding affinities of CCK-8S and CCK-8NS to CCK2R compared: in words
cCCK1R [4] = experiment: Overall activation of cCCK1R; design: species or system chicken; details: 3 cell-based luciferase reporter systems and western blots; CHO cells; in words
[5] = test system: CHO cells transfected with the empty pcDNA3.1(+) vector; experiment: pGL4-SRE-luciferase negative control, CHO cells with empty pcDNA3.1; format: cell-based, Chinese hamster; details: 6 h
Method in brief: as §1

cCCK2R [6] = experiment: pGL3-NFAT-RE-luciferase reporter assay; format: cell-based, chicken; details: read-out: EC50, calcium mobilization, CHO cells expressing cCCK2R, peptide 10^−12 M - 10^−6 M, 6 h, triplicates (N = 3)
Method in brief: as §2

cCCK2R [7] = experiment: pGL4-SRE-luciferase reporter assay; format: cell-based, chicken; details: read-out: EC50, MAPK/ERK signaling pathway, CHO cells expressing cCCK2R, peptide 10^−12 M - 10^−6 M, 6 h, triplicates (N = 3)
Method in brief: as §2

cCCK2R [8] = experiment: Western blot of ERK1/2 phosphorylation, CHO cells expressing cCCK2R; format: cell-based, chicken; details: 10 nM, 10 min, normalized by β-actin, N = 4
Method in brief: (§3)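 CHO cells transfected with 1000 ng chicken CCK1R or CCK2R expression plasmid, grown in 24-well plates at 37 °C. At 24 h post-transfection, cells were exposed to test peptide (10 nM, 10 min), lysed, and immunoblotted with phospho-ERK1/2 (Thr202/Tyr204) and phospho-CREB (Ser133) rabbit mAbs. Densitometric bands normalized to β-actin, expressed as fold of untreated control; mean ± SEM, N = 4; t-test or ANOVA/Dunnett.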

cCCK1R [9] = experiment: Western blot of CREB phosphorylation, CHO cells expressing cCCK1R; format: cell-based, chicken; details: 10 nM, 10 min, normalized by β-actin, N = 4
Method in brief: as §3

cCCK2R [10] = experiment: Western blot of CREB phosphorylation, CHO cells expressing cCCK2R; format: cell-based, chicken; details: 10 nM, 10 min, normalized by β-actin, N = 4
Method in brief: as §3

cCCK1R [11] = experiment: Western blot of ERK1/2 phosphorylation, CHO cells expressing cCCK1R; format: cell-based, chicken; details: 10 nM, 10 min, normalized by β-actin, N = 4
Method in brief: as §3

[12] = test system: CHO cells transfected with the empty pcDNA3.1(+) vector; experiment: pGL3-NFAT-RE-luciferase negative control, CHO cells with empty pcDNA3.1; format: cell-based, Chinese hamster; details: 6 h
Method in brief: as §1

cCCK2R [13] = experiment: Overall activation of cCCK2R; design: species or system chicken; details: 3 cell-based luciferase reporter systems and western blots; CHO cells; in words
cCCK1R [14] = experiment: pGL3-NFAT-RE-luciferase reporter assay; format: cell-based, chicken; details: read-out: EC50, calcium mobilization, CHO cells expressing cCCK1R, peptide 10^−12 M - 10^−6 M, 6 h, triplicates (N = 3)
Method in brief: as §2

cCCK1R [15] = experiment: pGL3-CRE-luciferase reporter assay; format: cell-based, chicken; details: read-out: EC50, cAMP/PKA signaling pathway, CHO cells expressing cCCK1R, peptide 10^−12 M - 10^−6 M, 6 h, triplicates (N = 3)
Method in brief: as §2

| Substance | effect on pGL3-CRE-luciferase activity in empty-vector CHO cells ([1]; N = 3) | effect on pGL3-CRE-luciferase activity in empty-vector CHO cells ([1]; N = 3, listed as CCK-8S) | EC50 (cCCK1R [2]) | EC50 (cCCK2R [3]) | binding affinities of CCK-8S and CCK-8NS to CCK2R compared (CCK2R) | activation of cCCK1R, overall (cCCK1R [4]) | effect on pGL4-SRE-luciferase activity in empty-vector CHO cells ([5]; N = 3) | effect on pGL4-SRE-luciferase activity in empty-vector CHO cells ([5]; N = 3, listed as CCK-8S) | EC50 (cCCK2R [6]) | EC50 (cCCK2R [7]) | ERK1/2 phosphorylation (pERK1/2) (cCCK2R [8]) | CREB phosphorylation (pCREB) (cCCK1R [9]) | CREB phosphorylation (pCREB) (cCCK2R [10]) | ERK1/2 phosphorylation (pERK1/2) (cCCK1R [11]) | effect on pGL3-NFAT-RE-luciferase activity in empty-vector CHO cells ([12]; N = 3) | effect on pGL3-NFAT-RE-luciferase activity in empty-vector CHO cells ([12]; N = 3, listed as CCK-8S) | activation of cCCK2R, overall (cCCK2R [13]) | EC50 (cCCK1R [14]) | EC50 (cCCK1R [15]) | binding affinity to CCK2R, fold higher than CCK-4 (CCK2R) |
| --- | --- | --- | --- | --- | --- | --- | --- | --- | --- | --- | --- | --- | --- | --- | --- | --- | --- | --- | --- | --- |
| DYMGWMDF [cCCK-8S, (Tyr (SO3H)^27) Cholecystokinin fragment 26-33 amide] | no effect | no response | 0.32 ± 0.26 nM | 29.6 ± 7.68 nM | similar | potently activated; also recorded: can potently activate cCCK1R; also recorded: activated preferentially | no effect | no response | 1.93 ± 0.7 nM | 1.16 ± 0.61 nM | strongly enhance ERK1/2 phosphorylation | potently enhance CREB phosphorylation | potently enhance CREB phosphorylation | strongly enhance ERK1/2 phosphorylation | no effect | no response | can potently activate cCCK2R | 5.41 ± 1.15 nM | 5.76 ± 1.55 nM | – |
| CCK-8NS: non-sulfated octapeptide of CCK | – | – | – | – | similar | – | – | – | – | – | – | – | – | – | – | – | – | – | – | 10 fold |
